Source: PubChem
Exocytosis inh: LAMP-1 surface exposure blockers, TALL-104 cells – cell-based, flow cytometry, MLPCN library, primary screen. TALL-104 LAMP-1 surface exposure; cells stimulated with thapsigargin and PMA. inhibition, % at 10 µM. 0.66% of 360,000 active;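 active means inhibition above about 55%, limit read from the data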
HKDC1 inhibitor: HKDC1 hexokinase inhibitors, primary screen, biochemical, fluorescence, uHTS; Q2TB90; recombinant HKDC1, G6PDH/diaphorase resazurin coupled fluorescence; inhibition, % at 20 µM; 0.16% of 340,000 active; AID 493160, 2011;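 active means inhibition above about 35% when tested at 20 µM, limit read from the data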;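 further: plate controls were DMSO wells with enzyme for no effect and DMSO wells lacking enzyme for full effect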
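Assay system: recombinant HKDC1 hexokinase; detection: coupled resazurin fluorescence, excitation 525 nm, emission 613 nm; benchmarks: DMSO-plus-enzyme-mix negative control, buffer-substituted positive control; compound dosing: single 20 µM dose; schedule: 90 min at room temperature in dark; also added: glucose plus 1 mM ATP as hexokinase substrates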
ABHD5 PLIN5 PPI: ABHD5-PLIN5 interaction inhibitors, primary screen, cell lysate, split luciferase complementation, luminescence; Perilipin-5 (Homo sapiens) + 1-acylglycerol-3-phosphate O-acyltransferase ABHD5 (Homo …; Split G. princeps luciferase complementation, 4 h; inhibition, % at 4 µM; 0.78% of 360,000 active; AID 602281, 2012;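 active means inhibition above the mean inhibition across every tested compound plus 3 SD, cut at about 22% in these data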;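 further: 0% = DMSO only wells and the 100% control is not disclosed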
PfG6PD inh: PfG6PD enzyme inhibitors, primary screen, biochemical, fluorescence intensity, uHTS; glucose-6-phosphate dehydrogenase-6-phosphogluconolactonase (Plasmodium falciparum 3D7); PfGluPho enzyme, NADPH resazurin-diaphorase fluorescence; inhibition, % at 20 µM; 0.78% of 350,000 active; AID 504690, 2011;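 active means inhibition reaching at least a set limit at 20 µM in the primary screen, cut at about 59% in these data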;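 further: 0% = DMSO wells with substrate and 100% = DMSO wells lacking glucose-6-phosphate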
Starred values were filed as active, the others as inactive; . = no result given. Only some compounds are listed: those with a hit (about 2.2% of all), similar ones and a draw of the others.

SMILES | Exocytosis inh | HKDC1 inhibitor | ABHD5 PLIN5 PPI | PfG6PD inh
O=C(CC1C(=O)NCCN1Cc1ccoc1)NCCCn1ncc2ccccc21 (configuration not stated) | -8 | -7 | 33* | 9
O=c1c2ccccc2sn1-c1cc(S(=O)(=O)N2CCOCC2)ccc1N1CCOCC1 | 59* | 0 | 97* | 111*
COC(=O)C[C@@H]1CC[C@H](NC(=O)c2cnccn2)[C@@H](CO)O1 | -15 | . | -2 | .
C=CCn1c(Sc2ncc([N+](=O)[O-])s2)n[nH]c1=O | 58* | 2 | 4 | 35
COc1ccc2cc(/C=N/NC(=O)CN(c3ccccc3C)S(=O)(=O)c3ccccc3)c(Cl)nc2c1 | 4 | -5 | 6 | -6
COc1cc2[nH]c3c(Cl)ncnc3c2cc1OC | 8 | 8 | 6 | 2
CCOc1cc(N2CCOCC2)c(OCC)cc1NC(=O)Cc1cccc2ccccc12 | 1 | 4 | -2 | 89*
COc1ccc(-c2nc3ccc(C)cn3c2NCc2ccccc2)cc1SC1CCCCC1 | 65* | 5 | -3 | 8
CN(c1ccccc1)c1ccc(/C=C/[N+](=O)[O-])cc1 | 8 | 33 | 88* | 46
O=C(Nc1ccccc1NC(=O)c1csnn1)c1csnn1 | -4 | 1 | 0 | -29
O=C(NCCN1CCOCC1)/C(=C/c1ccco1)NC(=O)c1ccccc1 | -2 | -6 | -2 | 2
COC(=O)Cc1cc(=O)n2c(nc3ccccc32)[nH]1 | -1 | 1 | -4 | 12
COc1ccccc1OCC(=O)NNc1c2ccccc2nc2ccccc12 | 59* | 4 | 1 | 9
CC1(Cc2cc(Cl)ccc2C(F)(F)F)C(=O)Nc2ccc(OC(F)(F)F)cc21 (configuration not stated) | 0 | . | -20 | .
C=CC[C@@H](CC(=O)N(CCO)Cc1ccccc1)C(=O)N[C@@H](C)COC(=O)[C@@H](CC=C)CC(=O)OC(C)(C)C | 64* | 1 | -7 | 4
Cn1nccc1C(=O)NC1CCN(Cc2ccccc2)CC1 | -11 | 5 | 5 | 5
COc1ccccc1OCC(=O)NNC(=O)CCCC(=O)NNC(=O)COc1ccccc1OC | 4 | -2 | -2 | 4
N=c1n(CC(=O)c2ccc([N+](=O)[O-])cc2)c2ccccc2n1Cc1ccccc1 | 76* | -7 | -1 | 48
COc1ccccc1C(=O)Nc1nc(-c2ccc(S(=O)(=O)N3CCOCC3)cc2)cs1 | 65* | -3 | 5 | 30
CC(C)(C)NC(=O)CC1C[C@H](C(=O)N2CCCCC2)[C@@]2(C)c3[nH]c4ccccc4c3CCN2C1=O (some centres not stated) | 1 | -4 | 0 | -7
CCOC(=O)c1c(C)oc2c1c(C=NCC1CCCO1)c(O)c1ccccc12 (configuration not stated) | 36 | 15 | -21 | 47
Cc1sc2ncnc(N3CCN(Cc4ccccc4)CC3)c2c1-c1ccccc1 | 63* | 5 | 2 | 21
COc1ccccc1CNC(=O)CCNS(=O)(=O)/C=C/c1ccc(C)cc1 | -2 | -1 | 1 | -6
COc1ccc2c(c1)CC=C1C2CCC2(C)C(=O)C(=NO)CC12 (configuration not stated) | 91* | -2 | -9 | 8
COC(=O)Oc1nsnc1N1CCOCC1 | 0 | -25 | -19 | 61*
SMILES | Exocytosis inh | HKDC1 inhibitor | ABHD5 PLIN5 PPI | PfG6PD inh
CCN(C(=O)Cn1c(=O)oc2cc(S(=O)(=O)N3CCCC3)ccc21)c1ccc(OC)cc1 | -4 | -6 | -5 | -7
O=[N+]([O-])c1ccc(NN=C(Oc2ccccc2)c2ccc([N+](=O)[O-])cc2)cc1 | 0 | . | -3 | 8
COc1ccc(CCNCC(O)Cn2c3ccccc3c3ccccc32)cc1OC (configuration not stated) | 18 | 4 | 22* | -16
O=[N+]([O-])c1ccc(N/N=C\c2cccn2-c2ccccc2)nc1 | 57* | 2 | 13 | 14
Clc1ccc2c(N/N=C/c3cccc(Br)c3)ccnc2c1 | 74* | 10 | 5 | -6
O=C(Nc1ccc(Cl)cc1)NC1CCCC1Cc1ccco1 (configuration not stated) | 8 | 1 | 49* | 34
Cc1ccc(S(=O)(=O)CS(=O)(=O)c2ccc(C)cc2)cc1 | -5 | -4 | -14 | 5
Cc1ccc(S(=O)(=O)/N=C(\Sc2ccccc2)c2ccccc2)cc1 | 65* | -12 | 2 | 23
O=C(Nc1cccc([N+](=O)[O-])c1)c1ccncc1 | 1 | 10 | 2 | -8
CCCCCc1cc(=O)oc2c(C(CCN3CCCC(C)C3)c3ccc(N(C)C)cc3)c(OC)cc(OC)c12 (configuration not stated) | 81* | 2 | 13 | 17
O=C(c1ccc2c3c(cccc13)CC2)C1CCCN(Cc2cccnc2)C1 (configuration not stated) | -3 | 3 | 5 | 6
Cc1nc2ccc(NC(=O)c3cc([N+](=O)[O-])cc([N+](=O)[O-])c3Cl)cc2s1 | -1 | 10 | 56* | 32
Cc1cc(Br)cc(C=Nc2ccc(N3CCOCC3)cc2)c1O | 74* | 7 | -10 | 17
Cc1cc(-c2ccccc2)nc2cc(C(=O)NCc3ccco3)nn12 | -3 | -1 | 23* | 13
O=C(Nc1nc(-c2ccccn2)cs1)c1cc2ccccc2o1 | -1 | -28 | 2 | 6
Cc1ccc(-n2c(N)c(C(=O)N3CCCCC3)sc2=S)cc1 | -1 | -4 | 0 | 41
O=C(C[n+]1cc(-c2ccc(Cl)cc2)n2c1CCC2)N1c2ccccc2Sc2ccccc21 | -1 | -15 | 23* | 23
CC(CNc1nc2ccccc2n2cnnc12)c1ccccc1 (configuration not stated) | -19 | 5 | 9 | 14
C[C@H]1O[C@H](O[C@H]2[C@H](O[C@@H]3CC[C@@]4(C)C(CC[C@]5(C)C4CC=C4[C@@H]6CC(C)(C)CC[C@]6(C(=O)O[C@@H]6O[C@H](CO)[C@@H](O)[C@H](O)[C@H]6O)CC[C@]45C)C3(C)C)O[C@H](C(=O)O)[C@@H](O)[C@@H]2O)[C@@H](O)[C@@H](O)[C@@H]1O (some centres not stated) | -7 | 3 | 7 | -18
CN(CC(=O)Nc1ccc(Cl)c(C(F)(F)F)c1)C(=O)Cn1cc([N+](=O)[O-])ccc1=O | 14 | 5 | -1 | -10
